According to ChEMBL document CHEMBL1135742, “Modification of the structure of a metallopeptide: synthesis and biological evaluation of (111)In-labeled DOTA-conjugated rhenium-cyclized alpha-MSH analogues” (J Med Chem, 2002):

Assays:
Assay type in all cases: functional, organism-based
Mus musculus [1] = species: Mus musculus; assay: Radioactivity uptake in the muscle was expressed as a percentage of the injected radioactive dose per gram of tissue (% ID/g) in B16/F1 Murine Melanoma-Bearing C57 Mice at 4 h
Outline: (§1)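 C57 BL/6 female mice (7–8 weeks) carried B16/F1 tumours from 1×10^6 cells given s.c. in the right flank; tumours were ~500 mg at 9–10 days. Each mouse received […] of HPLC-purified, neutralized 111In-DOTA peptide via the tail vein. Mice were killed at 0.5, 2, 4 or 24 h pi. Tissues were weighed and γ-counted, expressed as % ID/g; ratios were tumor/tissue % ID/g.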

Mus musculus [2] = species: Mus musculus; assay: Radioactivity uptake in the pancreas was expressed as a percentage of the injected radioactive dose per gram of tissue (% ID/g) in B16/F1 Murine Melanoma-Bearing C57 Mice at 2 h; outline: as §1
Mus musculus [3] = species: Mus musculus; assay: Radioactivity uptake in the pancreas was expressed as a percentage of the injected radioactive dose per gram of tissue (% ID/g) in B16/F1 Murine Melanoma-Bearing C57 Mice at 24 h; outline: as §1
Mus musculus [4] = species: Mus musculus; assay: Radioactivity uptake in the spleen was expressed as a percentage of the injected radioactive dose per gram of tissue (% ID/g) in B16/F1 Murine Melanoma-Bearing C57 Mice at 0.5 h; outline: as §1
Mus musculus [5] = species: Mus musculus; assay: Radioactivity uptake in the spleen was expressed as a percentage of the injected radioactive dose per gram of tissue (% ID/g) in B16/F1 Murine Melanoma-Bearing C57 Mice at 24 h; outline: as §1
Mus musculus [6] = species: Mus musculus; assay: Radioactivity uptake in the spleen was expressed as a percentage of the injected radioactive dose per gram of tissue (% ID/g) in B16/F1 Murine Melanoma-Bearing C57 Mice at 4 h; outline: as §1
Mus musculus [7] = species: Mus musculus; assay: Radioactivity uptake in the tumor was expressed as a percentage of the injected radioactive dose per gram of tissue (% ID/g) in B16/F1 Murine Melanoma-Bearing C57 Mice at 2 h; outline: as §1
Mus musculus [8] = species: Mus musculus; assay: Radioactivity uptake in the tumor was expressed as a percentage of the injected radioactive dose per gram of tissue (% ID/g) in B16/F1 Murine Melanoma-Bearing C57 Mice at 24 h; outline: as §1
Mus musculus [9] = species: Mus musculus; assay: Radioactivity uptake in the muscle was expressed as a percentage of the injected radioactive dose per gram of tissue (% ID/g) in B16/F1 Murine Melanoma-Bearing C57 Mice at 2 h; outline: as §1
Mus musculus [10] = species: Mus musculus; assay: Radioactivity uptake in the muscle was expressed as a percentage of the injected radioactive dose per gram of tissue (% ID/g) in B16/F1 Murine Melanoma-Bearing C57 Mice at 24 h; outline: as §1
Mus musculus [11] = species: Mus musculus; assay: Radioactivity uptake in the blood was expressed as a percentage of the injected radioactive dose per gram of tissue (% ID/g) in B16/F1 Murine Melanoma-Bearing C57 Mice at 0.5 h; outline: as §1
Mus musculus [12] = species: Mus musculus; assay: Radioactivity uptake in the blood was expressed as a percentage of the injected radioactive dose per gram of tissue (% ID/g) in B16/F1 Murine Melanoma-Bearing C57 Mice at 24 h; outline: as §1
Mus musculus [13] = species: Mus musculus; assay: Radioactivity uptake in the blood was expressed as a percentage of the injected radioactive dose per gram of tissue (% ID/g) in B16/F1 Murine Melanoma-Bearing C57 Mice at 4 h; outline: as §1
Mus musculus [14] = species: Mus musculus; assay: Radioactivity uptake in the heart was expressed as a percentage of the injected radioactive dose per gram of tissue (% ID/g) in B16/F1 Murine Melanoma-Bearing C57 Mice at 24 h; outline: as §1
Mus musculus [15] = species: Mus musculus; assay: Radioactivity uptake in the kidneys was expressed as a percentage of the injected radioactive dose per gram of tissue (% ID/g) in B16/F1 Murine Melanoma-Bearing C57 Mice at 0.5 h; details: Kidney; outline: as §1
Mus musculus [16] = species: Mus musculus; assay: Radioactivity uptake in the kidneys was expressed as a percentage of the injected radioactive dose per gram of tissue (% ID/g) in B16/F1 Murine Melanoma-Bearing C57 Mice at 2 h; details: Kidney; outline: as §1
Mus musculus [17] = species: Mus musculus; assay: Radioactivity uptake in the liver was expressed as a percentage of the injected radioactive dose per gram of tissue (% ID/g) in B16/F1 Murine Melanoma-Bearing C57 Mice at 2 h; outline: as §1
Mus musculus [18] = species: Mus musculus; assay: Radioactivity uptake in the liver was expressed as a percentage of the injected radioactive dose per gram of tissue (% ID/g) in B16/F1 Murine Melanoma-Bearing C57 Mice at 4 h; outline: as §1
Mus musculus [19] = species: Mus musculus; assay: Radioactivity uptake in the lungs was expressed as a percentage of the injected radioactive dose per gram of tissue (% ID/g) in B16/F1 Murine Melanoma-Bearing C57 Mice at 0.5 h; details: Lung; outline: as §1
Mus musculus [20] = species: Mus musculus; assay: Radioactivity uptake in the lungs was expressed as a percentage of the injected radioactive dose per gram of tissue (% ID/g) in B16/F1 Murine Melanoma-Bearing C57 Mice at 24 h; details: Lung; outline: as §1
Mus musculus [21] = species: Mus musculus; assay: Uptake Ratio of Tumor/blood (each in % ID/g) in B16/F1 Murine Melanoma-Bearing C57 Mice at 0.5 h; outline: as §1
Mus musculus [22] = species: Mus musculus; assay: Uptake Ratio of Tumor/blood (each in % ID/g) in B16/F1 Murine Melanoma-Bearing C57 Mice at 24 h; outline: as §1
Mus musculus [23] = species: Mus musculus; assay: Uptake Ratio of Tumor/blood (each in % ID/g) in B16/F1 Murine Melanoma-Bearing C57 Mice at 4 h; outline: as §1
Mus musculus [24] = species: Mus musculus; assay: Uptake Ratio of Tumor/kidneys (each in % ID/g) in B16/F1 Murine Melanoma-Bearing C57 Mice at 0.5 h; details: Kidney; outline: as §1
Mus musculus [25] = species: Mus musculus; assay: Uptake Ratio of Tumor/kidneys (each in % ID/g) in B16/F1 Murine Melanoma-Bearing C57 Mice at 2 h; details: Kidney; outline: as §1
Mus musculus [26] = species: Mus musculus; assay: Uptake Ratio of Tumor/liver (each in % ID/g) in B16/F1 Murine Melanoma-Bearing C57 Mice at 4 h; outline: as §1
Mus musculus [27] = species: Mus musculus; assay: Uptake Ratio of Tumor/lungs (each in % ID/g) in B16/F1 Murine Melanoma-Bearing C57 Mice at 24 h
Outline: (§2)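 Female C57 BL/6 mice, 7–8 weeks old, carried subcutaneous right-flank B16/F1 tumors from 1×10^6 cells and were used 9–10 days later at ~500 mg tumor weight. Each received […] of HPLC-purified, pH-neutralized ¹¹¹In-DOTA peptide by tail vein. Tumor and organs were excised at the stated time, weighed and γ-counted. Each tissue was taken as % ID/g, and tumor/normal-tissue ratios were formed from these values.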

Mus musculus [28] = species: Mus musculus; assay: Uptake Ratio of Tumor/lungs (each in % ID/g) in B16/F1 Murine Melanoma-Bearing C57 Mice at 4 h; outline: as §2
Mus musculus [29] = species: Mus musculus; assay: Uptake Ratio of Tumor/muscle (each in % ID/g) in B16/F1 Murine Melanoma-Bearing C57 Mice at 0.5 h; details: Muscle tissue; outline: as §2
Mus musculus [30] = species: Mus musculus; assay: Uptake Ratio of Tumor/muscle (each in % ID/g) in B16/F1 Murine Melanoma-Bearing C57 Mice at 2 h; details: Muscle tissue; outline: as §2
Mus musculus [31] = species: Mus musculus; assay: Uptake Ratio of Tumor/muscle (each in % ID/g) in B16/F1 Murine Melanoma-Bearing C57 Mice at 24 h; details: Muscle tissue; outline: as §2
Mus musculus [32] = species: Mus musculus; assay: Uptake Ratio of Tumor/kidneys (each in % ID/g) in B16/F1 Murine Melanoma-Bearing C57 Mice at 4 h; details: Kidney; outline: as §1
Mus musculus [33] = species: Mus musculus; assay: Uptake Ratio of Tumor/liver (each in % ID/g) in B16/F1 Murine Melanoma-Bearing C57 Mice at 0.5 h; outline: as §1
Mus musculus [34] = species: Mus musculus; assay: Uptake Ratio of Tumor/liver (each in % ID/g) in B16/F1 Murine Melanoma-Bearing C57 Mice at 2 h; outline: as §1

DOTA-ReCCEHdFRWCRPV-NH2
ID/g (Mus musculus [1]): 0.086% | ID/g (Mus musculus [2]): 0.08% | ID/g (Mus musculus [3]): 0.081% | ID/g (Mus musculus [4]): 0.78% | ID/g (Mus musculus [5]): 0.32% | ID/g (Mus musculus [6]): 0.27% | ID/g (Mus musculus [7]): 17.3% | ID/g (Mus musculus [8]): 8.19% | ID/g (Mus musculus [9]): 0.03% | ID/g (Mus musculus [10]): 0.14% | ID/g (Mus musculus [11]): 1.7% | ID/g (Mus musculus [12]): 0.06% | ID/g (Mus musculus [13]): 0.085% | ID/g (Mus musculus [14]): 0.36% | ID/g (Mus musculus [15]): 9.31% | ID/g (Mus musculus [16]): 8.72% | ID/g (Mus musculus [17]): 0.38% | ID/g (Mus musculus [18]): 0.3% | ID/g (Mus musculus [19]): 1.66% | ID/g (Mus musculus [20]): 0.24% | Uptake ratio (Mus musculus [21]): 9.7 | Uptake ratio (Mus musculus [22]): 95 | Uptake ratio (Mus musculus [23]): 254 | Uptake ratio (Mus musculus [24]): 1.8 | Uptake ratio (Mus musculus [25]): 2 | Uptake ratio (Mus musculus [26]): 60.2 | Uptake ratio (Mus musculus [27]): 43.7 | Uptake ratio (Mus musculus [28]): 122 | Uptake ratio (Mus musculus [29]): 47.4 | Uptake ratio (Mus musculus [30]): 2100 | Uptake ratio (Mus musculus [31]): 42.2 | Uptake ratio (Mus musculus [32]): 2.5 | Uptake ratio (Mus musculus [33]): 25.2 | Uptake ratio (Mus musculus [34]): 45.7

DOTA-ReCCEHdFRWCKPV-NH2
ID/g (Mus musculus [1]): 0.093% | ID/g (Mus musculus [2]): 0.048% | ID/g (Mus musculus [3]): 0.027% | ID/g (Mus musculus [4]): 0.59% | ID/g (Mus musculus [5]): 0.14% | ID/g (Mus musculus [6]): 0.22% | ID/g (Mus musculus [7]): 11.4% | ID/g (Mus musculus [8]): 4.86% | ID/g (Mus musculus [9]): 0.047% | ID/g (Mus musculus [10]): 0.031% | ID/g (Mus musculus [11]): 1.57% | ID/g (Mus musculus [12]): 0.01% | ID/g (Mus musculus [13]): 0.034% | ID/g (Mus musculus [14]): 0.13% | ID/g (Mus musculus [15]): 13% | ID/g (Mus musculus [16]): 8.98% | ID/g (Mus musculus [17]): 0.23% | ID/g (Mus musculus [18]): 0.2% | ID/g (Mus musculus [19]): 1.7% | ID/g (Mus musculus [20]): 0.06% | Uptake ratio (Mus musculus [21]): 6.9 | Uptake ratio (Mus musculus [22]): 601 | Uptake ratio (Mus musculus [23]): 490 | Uptake ratio (Mus musculus [24]): 0.85 | Uptake ratio (Mus musculus [25]): 1.3 | Uptake ratio (Mus musculus [26]): 49.4 | Uptake ratio (Mus musculus [27]): 169 | Uptake ratio (Mus musculus [28]): 100 | Uptake ratio (Mus musculus [29]): 27.8 | Uptake ratio (Mus musculus [30]): 319 | Uptake ratio (Mus musculus [31]): 173 | Uptake ratio (Mus musculus [32]): 1.1 | Uptake ratio (Mus musculus [33]): 18.4 | Uptake ratio (Mus musculus [34]): 49.9

DOTA-ReCCEHdFRWCKPV-OH
ID/g (Mus musculus [1]): 0.035% | ID/g (Mus musculus [2]): 0.03% | ID/g (Mus musculus [3]): 0.064% | ID/g (Mus musculus [4]): 0.4% | ID/g (Mus musculus [5]): 0.22% | ID/g (Mus musculus [6]): 0.15% | ID/g (Mus musculus [7]): 9.19% | ID/g (Mus musculus [8]): 3.14% | ID/g (Mus musculus [9]): 0.054% | ID/g (Mus musculus [10]): 0.14% | ID/g (Mus musculus [11]): 1.56% | ID/g (Mus musculus [12]): 0.1% | ID/g (Mus musculus [13]): 0.056% | ID/g (Mus musculus [14]): 0.15% | ID/g (Mus musculus [15]): 11.5% | ID/g (Mus musculus [16]): 8.8% | ID/g (Mus musculus [17]): 0.15% | ID/g (Mus musculus [18]): 0.14% | ID/g (Mus musculus [19]): 1.21% | ID/g (Mus musculus [20]): 0.11% | Uptake ratio (Mus musculus [21]): 6.9 | Uptake ratio (Mus musculus [22]): 22.4 | Uptake ratio (Mus musculus [23]): 200 | Uptake ratio (Mus musculus [24]): 0.95 | Uptake ratio (Mus musculus [25]): 1.1 | Uptake ratio (Mus musculus [26]): 69.1 | Uptake ratio (Mus musculus [27]): 85.1 | Uptake ratio (Mus musculus [28]): 92 | Uptake ratio (Mus musculus [29]): 27.9 | Uptake ratio (Mus musculus [30]): 174 | Uptake ratio (Mus musculus [31]): 26.8 | Uptake ratio (Mus musculus [32]): 1.1 | Uptake ratio (Mus musculus [33]): 23.1 | Uptake ratio (Mus musculus [34]): 63
